Measured values: paper PMC3561458 (Investigational new drugs, 2011)

Key:
CDK2 = conditions: cited from earlier work
Plasma pharmacokinetics = type: in vivo, human; conditions: for AUC(0-t) / Cmax / Vd/F / half-life: human, plasma, oral; for Vd/F: Vz/F
In short: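 The test compound is given orally once daily for 7 days in 2-week cycles (S1). Plasma is sampled in cycle 1 on days 1, 2, 4, 7, 8 and 9, and in cycle 2 on days 1, 4 and 7. Cycle 1 day 1 is sampled from 30 min to 24 h after dosing and day 7 from 30 min to 96 h. Parent and metabolite are measured by validated LC-MS-MS, with calibration ranges of 0.00109–1.09 and 0.00105–1.05 μM respectively.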

CDK1 = conditions: cited from earlier work
CDK7 = conditions: cited from earlier work
[1] = test system: advanced/metastatic solid tumors; assay: Antitumor activity; type: in vivo, human
In short: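 Adults (≥18 y) with relapsed or refractory solid tumours and no standard therapy, ECOG 0–1, take the test compound as capsules orally once daily for 7 consecutive days in 2-week cycles (S1). Patients stay on study until progression, refusal or unacceptable toxicity. Disease is assessed by RECIST every 8 weeks and at study discontinuation.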

CDK4 = conditions: cited from earlier work
[2] = test system: CDK related biomarkers Cyclin A2, Cyclin B1 and Ki67; assay: Pharmacodynamics: qRT-PCR on skin biopsies; type: in vivo, human; conditions: pre- vs post-treatment
animals = conditions: high single or repeated doses; cited from earlier work
CDK5 = conditions: cited from earlier work
CDK2/Cyclin A complex = conditions: read-out: IC50, CDK2/Cyclin A complex; cited from earlier work

## CNC(=O)c1nn(C)c2c1C(C)(C)Cc1cnc(Nc3ccc(N4CCN(C)CC4)cc3)nc1-2 [PHA-848125AC, N,1,4,4-tetramethyl-8-{[4-(4-methylpiperazin-1-yl)phenyl]amino}-4,5-dihydro-1H-pyrazolo [4,3-h]quinazoline-3-carboxamide]
CDK2
  inhibitory activity towards CDK2: inhibitory activity
Plasma pharmacokinetics; S1 50 mg/day, mean±SD, n=2
  CL/F: 19.7 ± 4.35 L/h
Plasma pharmacokinetics; S1 100 mg/day, mean±SD, n=6
  CL/F: 13.7 ± 6.49 L/h
Plasma pharmacokinetics; S1 200 mg/day, mean±SD, n=6
  CL/F: 15.2 ± 2.44 L/h
Plasma pharmacokinetics; S1 300 mg/day, n=1
  CL/F: 7.78 L/h
Plasma pharmacokinetics; S2 150 mg/day, mean±SD, n=4
  CL/F: 16.4 ± 6.16 L/h
Plasma pharmacokinetics; S2 200 mg/day, mean±SD, n=3
  CL/F: 12.7 ± 1.60 L/h
Plasma pharmacokinetics; both schedules
  accumulation factor after repeated administrations: 3
Plasma pharmacokinetics; 50 mg/day, AUC0-24, S1 50 mg/day, Day 1, mean±SD, n=3
  AUC(0-t): 2.5 ± 0.6 µM·h
Plasma pharmacokinetics; 50 mg/day, AUC0-24, S1 50 mg/day, Day 7, mean±SD, n=3
  AUC(0-t): 6.8 ± 2.2 µM·h
Plasma pharmacokinetics; 50 mg/day, AUCt, S1 50 mg/day, Day 7, mean±SD, n=3
  AUC(0-t): 11.7 ± 5.4 µM·h
Plasma pharmacokinetics; 50 mg/day, S1 50 mg/day, Day 1, mean±SD, n=3
  Cmax: 200 ± 100 nM
Plasma pharmacokinetics; 50 mg/day, S1 50 mg/day, Day 7, mean±SD, n=3
  Cmax: 400 ± 200 nM
Plasma pharmacokinetics; 50 mg/day, S1 50 mg/day, mean±SD, n=2
  Vd/F: 707 ± 39.8 L
Plasma pharmacokinetics; 50 mg/day, t1/2,z, S1 50 mg/day, mean±SD, n=2
  half-life: 25.3 ± 4.18 h
Plasma pharmacokinetics; 100 mg/day, AUC0-24, S1 100 mg/day, Day 1, mean±SD, n=6
  AUC(0-t): 6 ± 2.2 µM·h
Plasma pharmacokinetics; 100 mg/day, AUC0-24, S1 100 mg/day, Day 7, mean±SD, n=6
  AUC(0-t): 20 ± 11 µM·h
Plasma pharmacokinetics; 100 mg/day, AUCt, S1 100 mg/day, Day 7, mean±SD, n=6
  AUC(0-t): 43.4 ± 26.8 µM·h
Plasma pharmacokinetics; 100 mg/day, S1 100 mg/day, Day 1, mean±SD, n=6
  Cmax: 400 ± 100 nM
Plasma pharmacokinetics; 100 mg/day, S1 100 mg/day, Day 7, mean±SD, n=6
  Cmax: 1200 ± 500 nM
Plasma pharmacokinetics; 100 mg/day, S1 100 mg/day, mean±SD, n=6
  Vd/F: 840 ± 550 L
Plasma pharmacokinetics; 100 mg/day, t1/2,z, S1 100 mg/day, mean±SD, n=6
  half-life: 42.9 ± 15.9 h
Plasma pharmacokinetics; 150 mg/day, AUC0-24, S1 150 mg/day, Day 1, mean±SD, n=6
  AUC(0-t): 8.8 ± 2.6 µM·h
Plasma pharmacokinetics; 150 mg/day, AUC0-24, S1 150 mg/day, Day 7, mean±SD, n=6
  AUC(0-t): 25 ± 8.6 µM·h
Plasma pharmacokinetics; 150 mg/day, AUC0-24, S2 150 mg/day, Day 1, mean±SD, n=4
  AUC(0-t): 7.2 ± 2.8 µM·h
Plasma pharmacokinetics; 150 mg/day, AUC0-24, S2 150 mg/day, Day 18, mean±SD, n=4
  AUC(0-t): 23 ± 9.5 µM·h
Plasma pharmacokinetics; 150 mg/day, AUCt, S1 150 mg/day, Day 7, mean±SD, n=6
  AUC(0-t): 46.5 ± 19.4 µM·h
Plasma pharmacokinetics; 150 mg/day, AUCt, S2 150 mg/day, Day 18, mean±SD, n=4
  AUC(0-t): 54.6 ± 25.1 µM·h
Plasma pharmacokinetics; 150 mg/day, S1 150 mg/day, Day 1, mean±SD, n=6
  Cmax: 700 ± 200 nM
Plasma pharmacokinetics; 150 mg/day, S1 150 mg/day, Day 7, mean±SD, n=6
  Cmax: 1500 ± 500 nM
Plasma pharmacokinetics; 150 mg/day, S2 150 mg/day, Day 1, mean±SD, n=4
  Cmax: 400 ± 100 nM
Plasma pharmacokinetics; 150 mg/day, S2 150 mg/day, Day 18, mean±SD, n=4
  Cmax: 1200 ± 300 nM
Plasma pharmacokinetics; 150 mg/day, S2 150 mg/day, mean±SD, n=4
  Vd/F: 1010 ± 456 L
Plasma pharmacokinetics; 150 mg/day, t1/2,z, S1 150 mg/day, mean±SD, n=6
  half-life: 33.1 ± 9.53 h
Plasma pharmacokinetics; 150 mg/day, t1/2,z, S2 150 mg/day, mean±SD, n=4
  half-life: 43.1 ± 10.7 h
Plasma pharmacokinetics; 180 mg/day, AUC0-24, S2 180 mg/day, Day 1, mean±SD, n=4
  AUC(0-t): 7 ± 2.1 µM·h
Plasma pharmacokinetics; 180 mg/day, AUC0-24, S2 180 mg/day, Day 18, mean±SD, n=4
  AUC(0-t): 17 ± 8.8 µM·h
Plasma pharmacokinetics; 180 mg/day, AUCt, S2 180 mg/day, Day 18, mean±SD, n=4
  AUC(0-t): 35.1 ± 26.3 µM·h
Plasma pharmacokinetics; 180 mg/day, S2 180 mg/day, Day 1, mean±SD, n=4
  Cmax: 500 ± 200 nM
Plasma pharmacokinetics; 180 mg/day, S2 180 mg/day, Day 18, mean±SD, n=4
  Cmax: 1100 ± 500 nM
Plasma pharmacokinetics; 180 mg/day, t1/2,z, S2 180 mg/day, mean±SD, n=4
  half-life: 23.5 ± 8.42 h
Plasma pharmacokinetics; 200 mg/day, AUC0-24, S1 200 mg/day, Day 1, mean±SD, n=6
  AUC(0-t): 9.6 ± 3.6 µM·h
Plasma pharmacokinetics; 200 mg/day, AUC0-24, S1 200 mg/day, Day 7, mean±SD, n=6
  AUC(0-t): 29 ± 4.5 µM·h
Plasma pharmacokinetics; 200 mg/day, AUC0-24, S2 200 mg/day, Day 1, mean±SD, n=3
  AUC(0-t): 12 ± 6.3 µM·h
Plasma pharmacokinetics; 200 mg/day, AUC0-24, S2 200 mg/day, Day 18, mean±SD, n=3
  AUC(0-t): 35 ± 4.6 µM·h
Plasma pharmacokinetics; 200 mg/day, AUCt, S1 200 mg/day, Day 7, mean±SD, n=6
  AUC(0-t): 63.5 ± 9.04 µM·h
Plasma pharmacokinetics; 200 mg/day, AUCt, S2 200 mg/day, Day 18, mean±SD, n=3
  AUC(0-t): 63.6 ± 17.5 µM·h
Plasma pharmacokinetics; 200 mg/day, S1 200 mg/day, Day 1, mean±SD, n=6
  Cmax: 700 ± 300 nM
Plasma pharmacokinetics; 200 mg/day, S1 200 mg/day, Day 7, mean±SD, n=6
  Cmax: 1700 ± 200 nM
Plasma pharmacokinetics; 200 mg/day, S2 200 mg/day, Day 1, mean±SD, n=3
  Cmax: 1000 ± 400 nM
Plasma pharmacokinetics; 200 mg/day, S2 200 mg/day, Day 18, mean±SD, n=3
  Cmax: 2500 ± 500 nM
Plasma pharmacokinetics; 200 mg/day, S1 200 mg/day, mean±SD, n=6
  Vd/F: 721 ± 207 L
Plasma pharmacokinetics; 200 mg/day, S2 200 mg/day, mean±SD, n=3
  Vd/F: 473 ± 68.4 L
Plasma pharmacokinetics; 200 mg/day, t1/2,z, S1 200 mg/day, mean±SD, n=6
  half-life: 32.4 ± 4.79 h
Plasma pharmacokinetics; 200 mg/day, t1/2,z, S2 200 mg/day, mean±SD, n=3
  half-life: 25.8 ± 1.46 h
Plasma pharmacokinetics; 300 mg/day, AUC0-24, S1 300 mg/day, Day 1, n=1
  AUC(0-t): 23 µM·h
Plasma pharmacokinetics; 300 mg/day, AUC0-24, S1 300 mg/day, Day 7, n=1
  AUC(0-t): 84 µM·h
Plasma pharmacokinetics; 300 mg/day, AUCt, S1 300 mg/day, Day 7, n=1
  AUC(0-t): 168 µM·h
Plasma pharmacokinetics; 300 mg/day, S1 300 mg/day, Day 1, n=1
  Cmax: 1200 nM
Plasma pharmacokinetics; 300 mg/day, S1 300 mg/day, Day 7, n=1
  Cmax: 5100 nM
Plasma pharmacokinetics; 300 mg/day, S1 300 mg/day, n=1
  Vd/F: 348 L
Plasma pharmacokinetics; 300 mg/day, t1/2,z, S1 300 mg/day, n=1
  half-life: 31 h
Plasma pharmacokinetics; half-life, terminal, overall
  half-life: ~33 h
Plasma pharmacokinetics; in vivo, po
  oral absorption: good oral absorption
CDK1
  inhibitory activity towards CDK1: inhibitory activity
CDK7
  inhibitory activity towards CDK7: inhibitory activity
[1]; CRC patient, 150 mg/day, S1
  duration of stabilization: 55.6 weeks
[1]; NSCLC patient, 200 mg/day, S1
  duration of stabilization: 24.6 weeks
[1]; S1
  objective response: No objective response
[1]; S1 N=22
  patients discontinued for lack of efficacy: 81.8%
[1]; S2 N=15
  patients discontinued for lack of efficacy: 86.7%
[1]; carcinoid patient, 180 mg/day, S2
  duration of stabilization: 29.1 weeks
[1]; pancreatic adenocarcinoma patient, 180 mg/day, S2
  duration of stabilization: 39.3 weeks
CDK4
  inhibitory activity towards CDK4: inhibitory activity
[2]
  modulation of CDK related biomarkers Cyclin A2, Cyclin B1 and Ki67: down modulation
animals
  neurological effects in animals: tremors and increased reactivity to external stimuli
CDK5
  inhibitory activity towards CDK5: inhibitory activity
CDK2/Cyclin A complex
  IC50: 45 nM
